Data from paper PMC10276036 (International Journal for Parasitology: Drugs and Drug …, 2023).

Key:
[1] = test system: epimastigotes of Trypanosoma cruzi (Y strain); experiment: Activity against epimastigote stage; type: cell-based; conditions: CC50/IC50, murine macrophages vs epimastigotes
Procedure, shortened: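 Y-strain epimastigotes, maintained in LIT + 10% FBS at 26 °C, seeded at 10^5/well with serial dilutions of test compound and 10% alamarBlue. After 3 days (exponential growth), fluorescence was read and dying parasites were confirmed by microscopy. IC50 came from nonlinear regression. CC50 came from the J774A.1 alamarBlue assay, and SI = CC50/IC50.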

[2] = Cytotoxicity on murine cells; type: cell-based; conditions: mouse, J774A.1 macrophages
Procedure, shortened: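 J774A.1 macrophages, maintained in DMEM + 10% FBS at 37 °C and 5% CO2, seeded at 10^4/well and left until fully adherent. Serial dilutions of test compound were then added in RPMI 1640 instead of DMEM, whose colour disturbs alamarBlue fluorescence. After 24 h at 37 °C and 5% CO2, alamarBlue fluorescence was read.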

[3] = test system: amastigote stage of T. cruzi; experiment: Activity against amastigote stage; type: cell-based, Trypanosoma cruzi; conditions: CC50/IC50, murine macrophages vs amastigotes

SMILES: O=C(Cn1ccnc1[N+](=O)[O-])NCc1ccccc1 [BENZ, benznidazole]
- Selectivity index (SI) against epimastigote stage [1]: 57.8
- CC50 at 24 h [2]: 399.9 ± 1.4 µM
- Selectivity index against amastigote stage [3]: 149.8
